ChEMBL document CHEMBL4725355, “Design, Synthesis, and Preclinical Evaluation of 3-Methyl-6-(5-thiophenyl)-1,3-dihydro-imidazo[4,5-b]pyridin-2-ones as Selective GluN2B Negative Allosteric Modulators for the Treatment of Mood Disorders” (J Med Chem, 2020)

How the values were obtained:
[1] = Negative allosteric modulation of human GluN1a/GluN2B receptor expressed in CHO cells assessed as inhibition of glutamate and glycine-induced calcium flux preincubated for 5 mins followed by glutamate and glycine addition and measured after 5 mins by calcium 5 dye based FLIPR assay; type: cell-based
In short: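 Tet-On CHO T-Rex cells expressing hGluN1a with GluN2A, 2B, 2C or 2D, plated at 20,000 cells/well and induced 24 h before the assay in the presence of ketamine. Cells loaded 1 h at room temperature with Calcium 5 dye, pH 7.4 HEPES buffer. Compound added 5 min, then glutamate (~EC80) plus 10 µM glycine for 5 min; FLIPR fluorescence normalized to control wells. Three independent runs in duplicate (two for some).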

[2] = target: Voltage-gated inwardly rectifying potassium channel KCNH2 (Homo sapiens, UniProt Q12809); test: Inhibition of human ERG expressed in CHO cells measured after 5 mins by Qpatch method; type: cell-based
In short: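 CHO cells stably expressing hERG, whole-cell QPatch. Vehicle applied 5 min, then 0.3, 3.0, 10 and 30 µM in rising order, each concentration applied twice. Current measured after 5 min as the average of 3 voltage pulses; block taken relative to vehicle pretreatment, mean ± SEM.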

[3] = Metabolic stability in rat liver microsomes assessed as extraction ratio at 1 uM after 5 to 60 mins in presence of NADPH by LC-MS/MS analysis; type: ADME, Microsome; details: time 5-60 min, read-out: ERH
In short: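 Human and rat liver microsomes, run in duplicate; stability reported as microsomal extraction ratio.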

[4] = Drug level in Sprague-Dawley rat brain cerebellum at 0.03 mg/kg, iv after 5 min by LC-MS/MS analysis; type: ADME, organism-based; details: read-out: Drug uptake
In short: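 Single i.v. dose of 0.03 mg/kg in 50% (w/v) PEG/water, pH 7.4; rats n=3 per group, killed at 5, 10, 30, 60 and 120 min. Cerebellum, cortex, striatum and hippocampus dissected, weighed and homogenized; drug quantified by LC-MS/MS and normalized to tissue weight. P<0.05 taken as significant versus cerebellum.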

[5] = target: T1, Cytochrome P450 2C8 (Homo sapiens, UniProt P10632); test: Inhibition of CYP2C8 in human liver microsomes using amodiaquine as substrate measured after 15 mins by LC-MS/MS analysis; type: ADME
T1 sequence (P10632 whole entry): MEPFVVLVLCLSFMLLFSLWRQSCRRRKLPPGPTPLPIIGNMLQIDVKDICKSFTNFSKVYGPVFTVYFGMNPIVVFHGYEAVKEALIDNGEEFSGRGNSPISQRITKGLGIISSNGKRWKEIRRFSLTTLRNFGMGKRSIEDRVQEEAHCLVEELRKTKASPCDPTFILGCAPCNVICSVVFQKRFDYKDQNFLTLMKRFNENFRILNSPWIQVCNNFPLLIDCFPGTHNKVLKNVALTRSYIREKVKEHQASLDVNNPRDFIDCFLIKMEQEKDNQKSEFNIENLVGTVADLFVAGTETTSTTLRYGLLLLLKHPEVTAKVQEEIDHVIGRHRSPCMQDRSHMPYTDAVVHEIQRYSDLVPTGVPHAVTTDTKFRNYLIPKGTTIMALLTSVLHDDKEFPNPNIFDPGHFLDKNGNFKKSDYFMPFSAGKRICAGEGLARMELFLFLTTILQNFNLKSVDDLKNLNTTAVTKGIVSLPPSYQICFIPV
In short: (§1)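 Human liver microsomes incubated with isoform-specific probe substrates and the test compound at concentrations up to 20 µM. IC50 derived from inhibition of metabolite formation; mean of two independent experiments, with known specific inhibitors as positive controls.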

[6] = target: Cytochrome P450 2D6 (Homo sapiens, UniProt P10635); test: Inhibition of CYP2D6 in human liver microsomes using dextromethorphan as substrate measured after 15 mins by LC-MS/MS analysis; type: ADME; in short: as §1
[7] = target: T2, Cytochrome P450 3A4 (Homo sapiens, UniProt P08684); test: Inhibition of CYP3A4 in human liver microsomes using nifedipine as substrate measured after 15 mins by LC-MS/MS analysis; type: ADME; in short: as §1
[8] = target: T2, Cytochrome P450 3A4; test: Time-dependent inhibition of CYP3A4 in human liver microsomes at 10 uM using midazolam as substrate by LC-MS/MS analysis; type: ADME
In short: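 CYP3A4 time-dependent inhibition in human liver microsomes. The compound (0.4 to 10 μM) was tested with and without 30 min preincubation. IC50 was taken from percent activity remaining versus vehicle, averaged over two independent experiments. A >2-fold IC50 shift after preincubation was the threshold for time-dependent inhibition.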

[9] = Half life in dog at 0.1 mg/kg, iv by LC-MS/MS analysis; type: ADME, organism-based, Canis lupus familiaris; details: in vivo
[10] = Volume of distribution at steady state in mouse at 0.5 mg/kg, iv by LC-MS/MS analysis; type: ADME, organism-based; details: in vivo, read-out: Vdss
[11] = Tmax in Sprague-Dawley rat at 2.5 mg/kg, po by LC-MS/MS analysis; type: ADME, organism-based; details: in vivo
[12] = Cmax in Sprague-Dawley rat at 2.5 mg/kg, po by LC-MS/MS analysis; type: ADME, organism-based; set-up: route oral, dose 2.5 mg/kg; details: in vivo
In short: (§2)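 Rat PK with IV and PO dosing, n=3. The usual doses were 0.5 mg/kg IV and 2.5 mg/kg PO in 20% HP-β-CD. One compound was instead given at 0.1 mg/kg IV and 0.5 mg/kg PO.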

[13] = AUC (infinity) in Sprague-Dawley rat at 0.5 mg/kg, iv by LC-MS/MS analysis; type: ADME, organism-based; set-up: route intravenous, time infinity, dose 0.5 mg/kg; details: in vivo; in short: as §2
[14] = Half life in Sprague-Dawley rat at 0.5 mg/kg, iv by LC-MS/MS analysis; type: ADME, organism-based; details: in vivo
[15] = Volume of distribution at steady state in Sprague-Dawley rat at 0.5 mg/kg, iv by LC-MS/MS analysis; type: ADME, organism-based; details: in vivo, read-out: Vdss
In short: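 Rat PK at 0.5 mg/kg i.v. and 2.5 mg/kg p.o., vehicle 20% HP-β-CD. n=3, values given as mean ± SD.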

[16] = Half life in monkey at 0.5 mg/kg, po by LC-MS/MS analysis; type: ADME, organism-based, Macaca mulatta; details: rhesus monkey, in vivo
[17] = Tmax in monkey at 0.5 mg/kg, po by LC-MS/MS analysis; type: ADME, organism-based, Macaca mulatta; details: rhesus monkey, in vivo
[18] = Cmax in Sprague-Dawley rat at 125 mg/kg, po administered via gavage after 24 hrs using HPMC formulation by LC-MS/MS analysis; type: ADME, organism-based; set-up: route oral, time 24 hrs, dose 125 mg/kg; details: in vivo
In short: (§3)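 Single oral gavage dose to male Sprague Dawley rats, 3 per dose level. Vehicles were a standard suspension in 5% HPMC (125, 250, 500 or 1000 mg/kg) or a nanosuspension (API:polymer 4:1), with stock diluted in vehicle on the day of dosing (100, 250 or 500 mg/kg). Blood was sampled at time points from 0.5 to 24 h.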

[19] = AUC (0 to 24 hrs) in Sprague-Dawley rat at 500 mg/kg, po administered via gavage after 24 hrs using HPMC formulation by LC-MS/MS analysis; type: ADME, organism-based; set-up: route oral, dose 500 mg/kg, time <=24; details: in vivo; in short: as §3
[20] = Cmax in Sprague-Dawley rat at 250 mg/kg, po administered via gavage after 24 hrs using nanosuspension formulation by LC-MS/MS analysis; type: ADME, organism-based; set-up: route oral, time 24 hrs, dose 250 mg/kg; details: in vivo; in short: as §3
[21] = Cmax in Sprague-Dawley rat at 500 mg/kg, po administered via gavage after 24 hrs using nanosuspension formulation by LC-MS/MS analysis; type: ADME, organism-based; set-up: route oral, time 24 hrs, dose 500 mg/kg; details: in vivo; in short: as §3
[22] = AUC (0 to 24 hrs) in Sprague-Dawley rat at 500 mg/kg, po administered via gavage after 24 hrs using nanosuspension formulation by LC-MS/MS analysis; type: ADME, organism-based; set-up: route oral, dose 500 mg/kg, time <=24; details: in vivo; in short: as §3

T2 sequence (P08684 whole entry): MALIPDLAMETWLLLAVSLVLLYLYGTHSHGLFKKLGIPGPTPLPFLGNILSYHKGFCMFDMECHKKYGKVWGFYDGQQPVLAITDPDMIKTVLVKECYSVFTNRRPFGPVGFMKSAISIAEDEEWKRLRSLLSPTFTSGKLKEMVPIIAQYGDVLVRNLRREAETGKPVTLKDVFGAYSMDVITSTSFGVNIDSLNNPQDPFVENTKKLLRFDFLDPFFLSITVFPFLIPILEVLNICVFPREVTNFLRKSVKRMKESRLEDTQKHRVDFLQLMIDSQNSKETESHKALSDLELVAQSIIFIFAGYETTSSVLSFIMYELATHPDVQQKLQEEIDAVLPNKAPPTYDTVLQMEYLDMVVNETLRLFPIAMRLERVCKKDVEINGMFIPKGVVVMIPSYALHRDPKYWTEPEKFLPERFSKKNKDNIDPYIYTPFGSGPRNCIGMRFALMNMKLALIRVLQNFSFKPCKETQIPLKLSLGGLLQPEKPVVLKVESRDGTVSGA
Chain of Cytochrome P450 2D6 (P10635 whole entry): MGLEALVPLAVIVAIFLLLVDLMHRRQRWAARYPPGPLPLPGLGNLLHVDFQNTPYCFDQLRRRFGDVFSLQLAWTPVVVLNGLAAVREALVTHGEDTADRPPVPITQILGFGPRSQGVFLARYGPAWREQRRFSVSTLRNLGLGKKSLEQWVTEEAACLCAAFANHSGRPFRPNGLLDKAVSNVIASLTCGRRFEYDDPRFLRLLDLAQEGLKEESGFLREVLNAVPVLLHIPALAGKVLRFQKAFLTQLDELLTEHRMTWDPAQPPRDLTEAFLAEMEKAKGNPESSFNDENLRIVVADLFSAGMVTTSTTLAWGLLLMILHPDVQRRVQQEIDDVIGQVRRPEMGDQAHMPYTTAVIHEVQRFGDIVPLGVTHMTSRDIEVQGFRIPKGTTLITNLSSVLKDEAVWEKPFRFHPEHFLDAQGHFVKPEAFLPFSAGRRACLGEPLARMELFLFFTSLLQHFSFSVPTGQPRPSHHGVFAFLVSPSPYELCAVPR
Chain of Voltage-gated inwardly rectifying potassium channel KCNH2 (Q12809 whole entry): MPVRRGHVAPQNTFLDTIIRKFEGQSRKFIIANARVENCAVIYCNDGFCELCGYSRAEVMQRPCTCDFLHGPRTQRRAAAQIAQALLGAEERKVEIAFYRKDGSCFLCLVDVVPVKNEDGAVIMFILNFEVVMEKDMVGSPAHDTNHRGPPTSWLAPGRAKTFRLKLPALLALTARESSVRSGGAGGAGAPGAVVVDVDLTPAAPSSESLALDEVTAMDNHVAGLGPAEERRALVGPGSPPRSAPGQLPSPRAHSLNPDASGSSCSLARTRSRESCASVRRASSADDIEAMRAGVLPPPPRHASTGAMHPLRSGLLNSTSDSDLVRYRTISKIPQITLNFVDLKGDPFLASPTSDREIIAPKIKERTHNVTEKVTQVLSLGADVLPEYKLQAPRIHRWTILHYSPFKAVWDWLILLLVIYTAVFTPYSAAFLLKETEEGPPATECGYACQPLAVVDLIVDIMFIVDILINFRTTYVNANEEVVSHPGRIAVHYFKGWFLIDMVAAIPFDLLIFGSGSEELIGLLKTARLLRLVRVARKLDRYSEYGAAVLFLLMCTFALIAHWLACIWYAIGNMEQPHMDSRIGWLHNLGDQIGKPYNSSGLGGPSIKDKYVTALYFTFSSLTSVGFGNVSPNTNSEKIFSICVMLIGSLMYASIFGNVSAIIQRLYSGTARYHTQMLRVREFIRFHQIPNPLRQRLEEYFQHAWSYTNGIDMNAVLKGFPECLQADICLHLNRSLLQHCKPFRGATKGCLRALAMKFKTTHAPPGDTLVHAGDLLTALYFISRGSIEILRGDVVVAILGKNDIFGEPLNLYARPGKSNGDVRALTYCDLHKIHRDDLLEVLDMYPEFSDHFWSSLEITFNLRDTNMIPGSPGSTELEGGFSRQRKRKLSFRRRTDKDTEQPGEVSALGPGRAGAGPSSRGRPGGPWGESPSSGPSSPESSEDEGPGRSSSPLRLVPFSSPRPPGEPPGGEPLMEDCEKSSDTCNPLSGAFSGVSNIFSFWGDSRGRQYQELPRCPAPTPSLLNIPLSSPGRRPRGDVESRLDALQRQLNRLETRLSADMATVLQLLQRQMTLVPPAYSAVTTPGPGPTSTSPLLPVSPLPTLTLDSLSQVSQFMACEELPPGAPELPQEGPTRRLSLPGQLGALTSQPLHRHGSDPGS

IC50 [1]: 0.031 µM
hepatic extraction ratio at 1 µM [3]: < 0.17
concentration at 5 min [4]: 19.3 ng/mL
IC50 [5]: > 50 µM
IC50 [6]: 15 µM
IC50 [7]: > 50 µM
TDI [8]: Not Active
half-life [9]: 0.8 h
Vd [10]: 3.2 L/kg
Tmax [11]: 1.3 h
Cmax [12]: 479 ng/mL
AUC(0-inf) [13]: 277 ng·h/mL
half-life [14]: 0.8 h
Vd [15]: 1.9 L/kg
half-life [16]: 1 h
Tmax [17]: 1 h
Cmax [18]: 4240 ng/mL
AUC(0-t) [19]: 22500 ng·h/mL
Cmax [20]: 12500 ng/mL
Cmax [21]: 18300 ng/mL
AUC(0-t) [22]: 156000 ng·h/mL
SMILES: Cn1c(=O)n(CC(=O)N2CCC2)c2cc(-c3ccc(C(F)(F)F)s3)cnc21
IC50 [2]: > 30 µM
